Measurements from ChEMBL document CHEMBL1764970, “New glucocerebrosidase inhibitors by exploration of chemical diversity of N-substituted aminocyclitols using click chemistry and in situ screening” (J Med Chem, 2011).
Calls of active or inactive are those of the source. No cut-off for these calls is given here.

Columns and labels:
[1] = molecular target: T1, Lysosomal acid glucosylceramidase (Homo sapiens, UniProt P04062); experiment: Inhibition of recombinant glucocerebrosidase in McIlvaine buffer at pH 5.2 after 10 mins by fluorometric analysis
T1 sequence (P04062 whole entry): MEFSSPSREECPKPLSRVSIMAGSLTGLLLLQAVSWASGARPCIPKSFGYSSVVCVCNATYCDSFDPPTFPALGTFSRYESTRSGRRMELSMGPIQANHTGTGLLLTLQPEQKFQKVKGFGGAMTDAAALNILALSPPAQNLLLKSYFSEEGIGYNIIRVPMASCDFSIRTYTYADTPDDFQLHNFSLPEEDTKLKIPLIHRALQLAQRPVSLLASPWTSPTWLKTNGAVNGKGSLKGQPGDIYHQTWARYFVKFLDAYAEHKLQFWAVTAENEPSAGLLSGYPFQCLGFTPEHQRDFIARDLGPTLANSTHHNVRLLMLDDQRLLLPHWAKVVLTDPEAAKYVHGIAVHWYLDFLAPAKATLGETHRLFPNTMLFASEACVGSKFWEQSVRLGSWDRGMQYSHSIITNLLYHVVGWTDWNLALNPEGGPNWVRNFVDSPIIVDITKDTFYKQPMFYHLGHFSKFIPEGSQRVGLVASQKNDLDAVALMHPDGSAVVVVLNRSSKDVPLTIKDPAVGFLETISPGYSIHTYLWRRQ
Method in brief: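 Imiglucerase in McIlvaine buffer pH 5.2 containing 0.2% (w/v) sodium taurocholate and 0.1% (v/v) Triton X-100. Enzyme pre-incubated 30 min at 37 °C with inhibitor. Then 4 mM 4-methylumbelliferyl β-D-glucopyranoside (substrate solution), 10 min at 37 °C. Stop with 100 mM glycine/NaOH pH 10.6, fluorescence ex 355/em 460 nm. IC50 from % activity vs log[I], at least five concentrations.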

Alpha-galactosidase = Alpha-galactosidase (Coffea arabica, UniProt Q42656); experiment: Inhibition of alpha-galactosidase from coffee beans
Chain of Alpha-galactosidase (Q42656 whole entry): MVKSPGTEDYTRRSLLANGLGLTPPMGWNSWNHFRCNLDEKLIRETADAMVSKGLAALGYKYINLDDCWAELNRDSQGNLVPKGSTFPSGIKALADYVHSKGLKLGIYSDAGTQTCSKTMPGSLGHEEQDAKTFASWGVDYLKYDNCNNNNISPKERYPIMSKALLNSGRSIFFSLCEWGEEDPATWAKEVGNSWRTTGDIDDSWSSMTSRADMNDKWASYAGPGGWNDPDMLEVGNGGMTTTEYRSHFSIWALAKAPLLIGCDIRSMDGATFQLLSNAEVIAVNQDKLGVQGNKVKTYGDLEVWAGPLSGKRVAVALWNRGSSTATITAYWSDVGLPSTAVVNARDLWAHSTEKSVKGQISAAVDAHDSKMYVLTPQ

[2] = Cytotoxicity against human wild type fibroblasts at up to 300 uM after 24 hrs by MTT assay; type: cell-based; details: fibroblast
[3] = molecular target: Oligo-1,6-glucosidase IMA1 (Saccharomyces cerevisiae S288c, UniProt P53051); experiment: Inhibition of yeast alpha-glucosidase
Chain of Oligo-1,6-glucosidase IMA1 (P53051 whole entry): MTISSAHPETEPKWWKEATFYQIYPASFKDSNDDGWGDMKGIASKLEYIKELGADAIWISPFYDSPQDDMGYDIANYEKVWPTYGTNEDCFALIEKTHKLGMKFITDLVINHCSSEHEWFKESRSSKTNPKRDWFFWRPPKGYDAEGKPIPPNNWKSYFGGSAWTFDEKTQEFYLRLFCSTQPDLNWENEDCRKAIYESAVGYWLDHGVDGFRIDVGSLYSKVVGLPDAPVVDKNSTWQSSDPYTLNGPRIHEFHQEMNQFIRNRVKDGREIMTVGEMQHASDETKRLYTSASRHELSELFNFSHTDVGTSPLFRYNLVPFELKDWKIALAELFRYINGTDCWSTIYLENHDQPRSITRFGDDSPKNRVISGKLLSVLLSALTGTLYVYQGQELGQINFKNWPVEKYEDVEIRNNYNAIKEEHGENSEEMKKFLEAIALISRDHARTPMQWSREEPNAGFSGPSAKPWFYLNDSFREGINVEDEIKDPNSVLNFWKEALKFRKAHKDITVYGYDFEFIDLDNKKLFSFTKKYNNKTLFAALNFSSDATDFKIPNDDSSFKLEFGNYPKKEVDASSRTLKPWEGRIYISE

Beta-galactosidase = molecular target: T2, Beta-galactosidase (Bos taurus, UniProt Q58D55); experiment: Inhibition of bovine liver beta-galactosidase
T2 sequence (Q58D55 whole entry): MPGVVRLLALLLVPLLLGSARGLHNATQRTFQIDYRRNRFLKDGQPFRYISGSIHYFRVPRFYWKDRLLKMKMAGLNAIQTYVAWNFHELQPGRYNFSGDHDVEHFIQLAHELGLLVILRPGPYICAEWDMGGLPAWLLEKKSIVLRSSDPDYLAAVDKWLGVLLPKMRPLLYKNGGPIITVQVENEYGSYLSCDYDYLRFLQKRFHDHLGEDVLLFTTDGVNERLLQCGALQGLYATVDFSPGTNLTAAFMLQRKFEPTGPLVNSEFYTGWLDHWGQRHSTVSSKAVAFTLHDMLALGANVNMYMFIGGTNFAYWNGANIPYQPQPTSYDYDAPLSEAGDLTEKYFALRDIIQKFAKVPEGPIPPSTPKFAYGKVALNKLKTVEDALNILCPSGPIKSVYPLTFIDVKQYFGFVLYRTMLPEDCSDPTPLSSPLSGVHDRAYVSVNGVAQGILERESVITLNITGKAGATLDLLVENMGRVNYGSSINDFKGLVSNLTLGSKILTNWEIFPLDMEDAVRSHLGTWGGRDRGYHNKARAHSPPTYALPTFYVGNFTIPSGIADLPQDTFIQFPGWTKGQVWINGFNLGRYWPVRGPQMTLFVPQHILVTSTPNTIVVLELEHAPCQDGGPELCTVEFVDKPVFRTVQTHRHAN

[4] = molecular target: Probable alpha-glucosidase Os06g0675700 (Oryza sativa Japonica Group, UniProt Q653V7); experiment: Inhibition of rice alpha-glucosidase
Chain of Probable alpha-glucosidase Os06g0675700 (Q653V7 whole entry): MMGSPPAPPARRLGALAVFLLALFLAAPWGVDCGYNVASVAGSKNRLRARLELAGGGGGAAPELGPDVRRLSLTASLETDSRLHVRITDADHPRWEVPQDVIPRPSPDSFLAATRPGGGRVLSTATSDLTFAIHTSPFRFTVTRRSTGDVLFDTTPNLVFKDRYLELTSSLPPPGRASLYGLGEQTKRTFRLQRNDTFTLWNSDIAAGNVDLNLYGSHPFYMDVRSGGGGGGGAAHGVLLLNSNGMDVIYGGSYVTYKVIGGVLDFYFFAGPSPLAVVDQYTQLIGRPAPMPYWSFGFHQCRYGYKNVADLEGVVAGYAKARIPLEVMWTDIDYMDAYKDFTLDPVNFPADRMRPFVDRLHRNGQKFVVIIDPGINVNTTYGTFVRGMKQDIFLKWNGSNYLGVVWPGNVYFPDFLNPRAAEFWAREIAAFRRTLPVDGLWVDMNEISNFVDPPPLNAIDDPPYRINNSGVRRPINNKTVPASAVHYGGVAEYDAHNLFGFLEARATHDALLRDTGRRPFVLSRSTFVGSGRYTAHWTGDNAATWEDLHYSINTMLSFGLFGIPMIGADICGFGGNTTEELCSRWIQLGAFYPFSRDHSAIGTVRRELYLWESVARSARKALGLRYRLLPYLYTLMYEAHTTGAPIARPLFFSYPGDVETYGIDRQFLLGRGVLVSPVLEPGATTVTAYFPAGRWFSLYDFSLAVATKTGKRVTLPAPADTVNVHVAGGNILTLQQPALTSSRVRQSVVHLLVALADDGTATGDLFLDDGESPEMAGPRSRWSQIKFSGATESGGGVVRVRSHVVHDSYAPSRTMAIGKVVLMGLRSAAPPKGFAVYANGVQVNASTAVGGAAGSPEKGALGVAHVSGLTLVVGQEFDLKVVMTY

[5] = molecular target: T3, Lysosomal acid glucosylceramidase (Homo sapiens) (UniProt P04062); experiment: Inhibition of glucocerebrosidase in human intact fibroblasts at 50 uM after 24 hrs by fluorometric analysis
T3 sequence (whole entry): T1 sequence (P04062 whole entry)
Method in brief: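 Fibroblasts grown in MEM with 15% inactivated FCS, 37 °C, 5% CO2, passages 14–30. Plated in DMEM with aminocyclitol (50 μM final, from DMSO) for 24 h, washed with PBS. GCase assayed with 1 h incubation at 37 °C, stopped with 100 mM glycine-NaOH pH 10.6, fluorescence 355/460 nm. Untreated and treated cells in quadruplicate.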

[6] = molecular target: T1, Lysosomal acid glucosylceramidase; experiment: Competitive inhibition of recombinant glucocerebrosidase
[7] = molecular target: T3, Lysosomal acid glucosylceramidase (Homo sapiens); experiment: Enzyme stabilization ratio of recombinant glucocerebrosidase activity at 48 degC to at 37 degC at 100 uM after 60 mins
[8] = molecular target: T4, Ceramide glucosyltransferase (Homo sapiens) (UniProt Q16739); experiment: Inhibition of glucosylceramide synthase in human A549 cells at 250 uM after 35 mins by fluorometric analysis; type: cell-based
T4 sequence (whole entry): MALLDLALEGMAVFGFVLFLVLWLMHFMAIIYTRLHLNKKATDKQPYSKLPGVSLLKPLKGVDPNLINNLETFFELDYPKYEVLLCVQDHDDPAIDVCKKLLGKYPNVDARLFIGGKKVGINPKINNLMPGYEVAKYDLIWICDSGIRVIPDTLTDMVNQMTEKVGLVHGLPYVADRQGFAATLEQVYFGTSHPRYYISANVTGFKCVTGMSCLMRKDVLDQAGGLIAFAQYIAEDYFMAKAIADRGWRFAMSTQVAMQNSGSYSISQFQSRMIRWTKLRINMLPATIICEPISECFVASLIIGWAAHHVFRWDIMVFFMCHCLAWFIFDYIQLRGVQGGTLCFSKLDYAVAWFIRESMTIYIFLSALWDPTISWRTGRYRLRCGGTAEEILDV

[9] = molecular target: T3, Lysosomal acid glucosylceramidase (Homo sapiens); experiment: Thermal stabilization of recombinant glucocerebrosidase assessed as enzyme activity at 150 uM at 48 degC after 60 mins
Method in brief: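 GCase (2 mg/mL) heated at 48 °C, pH 7.4, with water (control) or compound at 10–150 μM final, for 20, 40 or 60 min. Then acetate-phosphate pH 5.0 and 4 mM 4-methylumbelliferyl β-D-glucoside in McIlvaine pH 5.2 added, 10 min at 37 °C. Stopped with glycine pH 10.6, 4-methylumbelliferone measured. Activity relative to identical assay at 37 °C. SR = relative activity with vs without inhibitor.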

[10] = molecular target: T1, Lysosomal acid glucosylceramidase; experiment: Inhibition of recombinant glucocerebrosidase in McIlvaine buffer at pH 7.4 after 10 mins by fluorometric analysis

IC50 [1] [µM]	IC50 (Alpha-galactosidase) [µM]	IC50 [3] [µM]	IC50 (Beta-galactosidase) [µM]	IC50 [4] [µM]	Structure (SMILES)	Activity [2]	further results
325					CC(C)(C)OCCCOCCCn1cc(CN[C@H]2[C@H](O)[C@@H](O)[C@H](O)[C@@H](O)[C@@H]2O)nn1		
0.15	> 100	> 100	> 100	> 100	CCCCCCCCCCn1cc(CN[C@H]2[C@H](O)[C@@H](O)[C@H](O)[C@@H](O)[C@@H]2O)nn1	Non-toxic	
237					CCCCc1ncc(Cn2cc(CN[C@H]3[C@H](O)[C@@H](O)[C@H](O)[C@@H](O)[C@@H]3O)nn2)[nH]1		
2.25	> 100	> 100	> 100	> 100	CCCCCCCCn1cc(CN[C@H]2[C@H](O)[C@@H](O)[C@H](O)[C@@H](O)[C@@H]2O)nn1	Non-toxic	
2.2	> 100	> 100	> 100	> 100	O[C@@H]1[C@@H](O)[C@H](O)[C@@H](NCc2cn(CC34CC5CC(CC(C5)C3)C4)nn2)[C@H](O)[C@H]1O	Non-toxic	inhibition [5]: 63%; Ki [6]: 1.05 µM; Ratio [7]: 0.7; inhibition [8]: 32%; Activity [9]: inactive; IC50 [10]: 1.9 µM
181					CCCCOCCCOCCCn1cc(CN[C@H]2[C@H](O)[C@@H](O)[C@H](O)[C@@H](O)[C@@H]2O)nn1		
	> 100	> 100	> 100	> 100	CCCCCCCCCN1C[C@H](O)[C@@H](O)[C@H](O)[C@H]1CO	Non-toxic	
12.2					O[C@@H]1[C@@H](O)[C@H](O)[C@@H](NCc2cn(CCCc3nc4ccc(C(F)(F)F)cc4[nH]3)nn2)[C@H](O)[C@H]1O		
1.5	> 100	> 100	> 100	> 100	O[C@@H]1[C@@H](O)[C@H](O)[C@@H](NCc2cn(CCCCC3CCCCC3)nn2)[C@H](O)[C@H]1O	Non-toxic	inhibition [5]: 30%; Ki [6]: 0.29 µM; Ratio [7]: 7.5; inhibition [8]: 8%; IC50 [10]: 0.3 µM
66.5					CN1CCN(Cc2cccc(Cn3cc(CN[C@H]4[C@H](O)[C@@H](O)[C@H](O)[C@@H](O)[C@@H]4O)nn3)c2)CC1		
1.5	> 100	> 100	> 100	> 100	O[C@@H]1[C@@H](O)[C@H](O)[C@@H](NCc2cn(CCC(c3ccccc3)c3ccccc3)nn2)[C@H](O)[C@H]1O	Non-toxic	inhibition [5]: 73%; Ki [6]: 0.77 µM; Ratio [7]: 0.5; inhibition [8]: 18%; Activity [9]: inactive; IC50 [10]: 1.8 µM
44.5					CSCCCn1cc(CN[C@H]2[C@H](O)[C@@H](O)[C@H](O)[C@@H](O)[C@@H]2O)nn1		
453					COCCCOCCCOCCCn1cc(CN[C@H]2[C@H](O)[C@@H](O)[C@H](O)[C@@H](O)[C@@H]2O)nn1		
10					O[C@@H]1[C@@H](O)[C@H](O)[C@@H](NCc2cn(CCCCCOCc3ccccc3)nn2)[C@H](O)[C@H]1O		
30.9					O[C@@H]1[C@@H](O)[C@H](O)[C@@H](NCc2cn(Cc3ccc(CN4CCCCC4)cc3)nn2)[C@H](O)[C@H]1O		
5.8					OCCCCCCCn1cc(CN[C@H]2[C@H](O)[C@@H](O)[C@H](O)[C@@H](O)[C@@H]2O)nn1		
134					CC(C)(CO)Cn1cc(CN[C@H]2[C@H](O)[C@@H](O)[C@H](O)[C@@H](O)[C@@H]2O)nn1		
4.32					O[C@@H]1[C@@H](O)[C@H](O)[C@@H](NCc2cn(CCCC3CCCCC3)nn2)[C@H](O)[C@H]1O		
0.06	> 100	> 100	> 100	> 100	CCCCCCCCCCCn1cc(CN[C@H]2[C@H](O)[C@@H](O)[C@H](O)[C@@H](O)[C@@H]2O)nn1	Non-toxic	inhibition [5]: 97%; Ki [6]: 0.05 µM; Ratio [7]: 30.5; inhibition [8]: 29%; IC50 [10]: 0.1 µM
35.9					O[C@@H]1[C@@H](O)[C@H](O)[C@@H](NCc2cn(C3CSCCCSC3)nn2)[C@H](O)[C@H]1O		
466					COCCCOCCCn1cc(CN[C@H]2[C@H](O)[C@@H](O)[C@H](O)[C@@H](O)[C@@H]2O)nn1		
2.19	> 100	> 100	43	> 100	OCCCCCCCCCCn1cc(CN[C@H]2[C@H](O)[C@@H](O)[C@H](O)[C@@H](O)[C@@H]2O)nn1	Non-toxic	inhibition [5]: 28%; Ki [6]: 0.89 µM; Ratio [7]: 6.9; inhibition [8]: 28%; IC50 [10]: 1.3 µM
17.3					O[C@@H]1[C@@H](O)[C@H](O)[C@@H](NCc2cn(Cc3cc4nsnc4cc3Cl)nn2)[C@H](O)[C@H]1O		
114					Cn1nnc2ccc(Cn3cc(CN[C@H]4[C@H](O)[C@@H](O)[C@H](O)[C@@H](O)[C@@H]4O)nn3)cc21		
0.05	> 100	> 100	> 100	> 100	O[C@@H]1[C@@H](O)[C@H](O)[C@@H](NCc2cn(Cc3cc(OCc4ccccc4)cc(OCc4ccccc4)c3)nn2)[C@H](O)[C@H]1O	Non-toxic	inhibition [5]: 93%; Ki [6]: 0.05 µM; Ratio [7]: 31.2; inhibition [8]: 9%; IC50 [10]: 0.06 µM
10.3					O[C@@H]1[C@@H](O)[C@H](O)[C@@H](NCc2cn(Cc3cccc(I)c3)nn2)[C@H](O)[C@H]1O		

Structure (SMILES)	IC50 [1] [µM]	IC50 (Alpha-galactosidase) [µM]	IC50 [3] [µM]	IC50 (Beta-galactosidase) [µM]	IC50 [4] [µM]	Activity [2]	further results
CCCCCCCCCCN[C@H]1[C@H](O)[C@@H](O)[C@H](O)[C@@H](O)[C@@H]1O		> 100	> 100	> 100	> 100	Non-toxic	Ratio [7]: 4.9
